Data reported in ChEMBL document CHEMBL5653630, “Activation of the p53-MDM4 regulatory axis defines the anti-tumour response to PRMT5 inhibition through its role in regulating cellular splicing” (Sci Rep, 2018).
Values belong to the compound of their own block, whether it stands above or below them. Active and inactive are the calls of the source. The rule behind the calls is not given here.

Legend:
[1] = system: Z-138; assay: Induction of cell cycle arrest in human Z138 cells assessed as decrease in 2n cell population measured upto 1000 nM measured for 2 to 5 days by propidium iodide staining based flow cytometric analysis; type: functional; conditions: time 2-5 day
[2] = system: MINO; assay: Induction of cell cycle arrest in human MINO cells assessed as increase in 2n cell population measured upto 5000 nM measured for 3 days by propidium iodide staining based flow cytometric analysis; type: functional; conditions: time 3.0 day
[3] = system: Z-138; assay: Antitumor activity against human Z138 cells xenografted in mouse at 25 to 50 mg/kg, po BID measured at 14 to 21 days; type: functional, organism-based; conditions: dose lower […], dose upper 50.0 mg/kg, time 14-21 day
[4] = Antiproliferative activity against human KHOS-240S cells assessed as cell growth inhibition incubated for 10 days; type: functional; conditions: 240 h, time 10 day
How it was run: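 Eurofins-panel 10-day assay in 384-well plates. Cells grown in RPMI-1640 with 10% FBS, 2 mM L-alanyl-L-glutamine and 1mM Na pyruvate, or a special medium, at 37°C in 5% CO₂. Compound added 24 h after seeding, 10-point 3.16-fold series in 0.1% DMSO. Medium replaced and compound re-dosed at 168 h. Nuclei fixed and stained after 240 h, then imaged to give a relative cell count. gIC50 is the concentration giving growth midway between untreated and time-zero counts, from a 4-parameter fit.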

[5] = Antiproliferative activity against human RKOE6 cells assessed as cell growth inhibition incubated for 10 days; type: functional; conditions: RKOE6, 240 h, time 10 day
[6] = system: Detroit 562; assay: Antiproliferative activity against human Detroit 562 cells assessed as cell growth inhibition incubated for 10 days; type: functional; conditions: Detroit 562, 240 h, time 10 day
How it was run: (§1)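 Outsourced panel run in 384-well plates. Cells were grown in RPMI-1640/10% FBS or a special medium at 37°C, 5% CO2. Compound was added 24 h after seeding as a 10-point, 3.16-fold series in 0.1% DMSO. Medium was refreshed and cells re-dosed at 168 h, with a time-zero plate kept. At 240 h cells were fixed, nuclei stained and imaged. gIC50 is growth midway between untreated and time zero, from a 4-parameter fit.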

[7] = system: SNU-5; assay: Antiproliferative activity against human SNU-5 cells assessed as cell growth inhibition incubated for 10 days; type: functional; conditions: SNU-5, 240 h, time 10 day
[8] = system: SCC-9; assay: Antiproliferative activity against human SCC-9 cells assessed as cell growth inhibition incubated for 10 days; type: functional; conditions: SCC-9, 240 h, time 10 day
[9] = system: NCI-H596; assay: Antiproliferative activity against human NCI-H596 cells assessed as cell growth inhibition incubated for 10 days; type: functional; conditions: NCI-H596, 240 h, time 10 day
[10] = system: Y79; assay: Antiproliferative activity against human Y79 cells assessed as cell growth inhibition incubated for 10 days; type: functional; conditions: Y79, 240 h, time 10 day
[11] = system: COLO-829; assay: Antiproliferative activity against human COLO-829 cells assessed as cell growth inhibition incubated for 10 days; type: functional; conditions: COLO-829, 240 h, time 10 day
How it was run: (§2)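 Cells kept in RPMI-1640 with 10% FBS, 2 mM L-alanyl-L-glutamine and 1 mM Na pyruvate (or a special medium) at 37°C, 5% CO2. Compound added 24 h after seeding, 10 concentrations in 3.16-fold dilution, 0.1% DMSO final. Medium replaced and cells re-dosed at 168 h; 240 h incubation. Nuclei fixed, dye-stained and imaged. gIC50 = growth midway between untreated and time-zero cell counts, from a 4-parameter fit.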

[12] = system: C-33-A; assay: Antiproliferative activity against human C-33-A cells assessed as cell growth inhibition incubated for 10 days; type: functional; conditions: 240 h, time 10 day; how it was run: as §2
[13] = system: WI-38; assay: Antiproliferative activity against human WI-38 cells assessed as cell growth inhibition incubated for 10 days; type: functional; conditions: WI-38, 240 h, time 10 day
[14] = system: A-375; assay: Antiproliferative activity against human A-375 cells assessed as cell growth inhibition incubated for 10 days; type: functional; conditions: A-375, 240 h, time 10 day; how it was run: as §2
[15] = system: SW872; assay: Antiproliferative activity against human SW872 cells assessed as cell growth inhibition incubated for 10 days; type: functional; conditions: SW872, 240 h, time 10 day
[16] = system: RPMI-6666; assay: Antiproliferative activity against human RPMI-6666 cells assessed as cell growth inhibition incubated for 10 days; type: functional; conditions: RPMI-6666, 240 h, time 10 day
[17] = system: HCT-8; assay: Antiproliferative activity against human HCT-8 cells assessed as cell growth inhibition incubated for 10 days; type: functional; conditions: HCT-8, 240 h, time 10 day; how it was run: as §1
[18] = system: SK-MES-1; assay: Antiproliferative activity against human SK-MES-1 cells assessed as cell growth inhibition incubated for 10 days; type: functional; conditions: SK-MES-1, 240 h, time 10 day
[19] = target: Protein arginine N-methyltransferase 5 (Homo sapiens) (UniProt O14744); assay: Inhibition of PRMT5 in human Z138 cells expressing full length MDM4 assessed as effect on p53 level at 1 uM incubated for 4 days by Western blot analysis; type: cell-based; conditions: time 4.0 day
Chain of Protein arginine N-methyltransferase 5 (Homo sapiens) (O14744 whole entry): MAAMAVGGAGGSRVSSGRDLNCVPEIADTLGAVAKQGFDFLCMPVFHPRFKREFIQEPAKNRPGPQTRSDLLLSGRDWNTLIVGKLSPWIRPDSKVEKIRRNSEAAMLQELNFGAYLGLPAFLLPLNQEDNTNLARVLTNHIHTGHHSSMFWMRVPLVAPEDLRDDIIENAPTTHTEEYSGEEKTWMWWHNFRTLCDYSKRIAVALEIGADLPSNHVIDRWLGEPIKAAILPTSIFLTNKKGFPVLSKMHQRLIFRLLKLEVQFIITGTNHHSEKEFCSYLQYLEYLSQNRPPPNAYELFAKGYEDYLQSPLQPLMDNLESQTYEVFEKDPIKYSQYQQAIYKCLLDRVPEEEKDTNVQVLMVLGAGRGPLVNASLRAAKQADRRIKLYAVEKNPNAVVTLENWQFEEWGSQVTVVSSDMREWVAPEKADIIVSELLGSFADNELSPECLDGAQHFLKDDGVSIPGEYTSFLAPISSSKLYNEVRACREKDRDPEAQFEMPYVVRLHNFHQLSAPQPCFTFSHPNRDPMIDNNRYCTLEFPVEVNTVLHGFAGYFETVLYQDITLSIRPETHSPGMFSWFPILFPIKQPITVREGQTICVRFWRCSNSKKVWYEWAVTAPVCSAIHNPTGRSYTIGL

[20] = system: SK-N-AS; assay: Antiproliferative activity against human SK-N-AS cells assessed as cell growth inhibition incubated for 10 days; type: functional; conditions: 240 h, time 10 day
[21] = system: OE33; assay: Antiproliferative activity against human OE33 cells assessed as cell growth inhibition incubated for 10 days; type: functional; conditions: OE33, 240 h, time 10 day
[22] = Antiproliferative activity against human HUH-6-clone5 cells assessed as cell growth inhibition incubated for 10 days; type: functional; conditions: HUH-6-clone5, 240 h, time 10 day; how it was run: as §1
[23] = Antiproliferative activity against human BM-1604 cells assessed as cell growth inhibition incubated for 10 days; type: functional; conditions: BM-1604, 240 h, time 10 day; how it was run: as §2
[24] = system: A101D; assay: Antiproliferative activity against human A101D cells assessed as cell growth inhibition incubated for 10 days; type: functional; conditions: 240 h, time 10 day; how it was run: as §2
[25] = system: SW837; assay: Antiproliferative activity against human SW837 cells assessed as cell growth inhibition incubated for 10 days; type: functional; conditions: SW837, 240 h, time 10 day
[26] = system: A 172; assay: Antiproliferative activity against human A-172 cells assessed as cell growth inhibition incubated for 10 days; type: functional; conditions: A 172, 240 h, time 10 day; how it was run: as §2
[27] = system: L-428; assay: Antiproliferative activity against human L-428 cells assessed as cell growth inhibition incubated for 10 days; type: functional; conditions: L-428, 240 h, time 10 day
[28] = system: SK-NEP-1; assay: Antiproliferative activity against human SK-NEP-1 cells assessed as cell growth inhibition incubated for 10 days; type: functional; conditions: SK-NEP-1, 240 h, time 10 day
[29] = system: Ramos; assay: Antiproliferative activity against human Ramos cells assessed as cell growth inhibition incubated for 10 days; type: functional; conditions: 240 h, time 10 day
[30] = system: COLO 201; assay: Antiproliferative activity against human COLO201 cells assessed as cell growth inhibition incubated for 10 days; type: functional; conditions: COLO 201, 240 h, time 10 day; how it was run: as §2
[31] = system: Caov-3 cell line; assay: Antiproliferative activity against human Caov-3 cell line assessed as cell growth inhibition incubated for 10 days; type: functional; conditions: Caov-3, 240 h, time 10 day; how it was run: as §1
[32] = system: CRO-AP2; assay: Antiproliferative activity against human CRO-AP2 cells assessed as cell growth inhibition incubated for 10 days; type: functional; conditions: CRO-AP2, 240 h, time 10 day; how it was run: as §1
[33] = Antiproliferative activity against human SW579 cells assessed as cell growth inhibition incubated for 10 days; type: functional; conditions: SW579, 240 h, time 10 day

SMILES: CC(=O)N1CCC(Nc2cc(C(=O)NC[C@H](O)CN3CCc4ccccc4C3)ncn2)CC1 [PEMRAMETOSTAT]
Activity [1]: Active
Activity [2]: inactive
Activity [3]: inactive

GI50 [7]: 110 nM
GI50 [9]: 188 nM
GI50 [11]: 54.4 nM
GI50 [14]: 79.6 nM
GI50 [15]: 54 nM
GI50 [17]: 430 nM
GI50 [18]: 807 nM
inhibition [19]: inactive
GI50 [20]: 31.9 nM
GI50 [25]: 102 nM
GI50 [28]: 264 nM
GI50 [29]: 546 nM
GI50 [30]: 49.6 nM
SMILES: O=C(NC[C@H](O)CN1CCc2ccccc2C1)c1ccnc(NC2CCC2)c1
GI50 [4]: 124 nM
GI50 [5]: 210 nM
GI50 [6]: 104 nM
GI50 [8]: 747 nM
GI50 [10]: 113 nM
GI50 [12]: 228 nM
GI50 [13]: 18.5 nM
GI50 [16]: 748 nM
GI50 [21]: 231 nM
GI50 [22]: 361 nM
GI50 [23]: 142 nM
GI50 [24]: 190 nM
GI50 [26]: 29.6 nM
GI50 [27]: 330 nM
GI50 [31]: 298 nM
GI50 [32]: 250 nM
GI50 [33]: 83.3 nM
